The assay addresses T1, Angiotensin-converting enzyme (Oryctolagus cuniculus, UniProt P12822).
T1 sequence (P12822 whole entry): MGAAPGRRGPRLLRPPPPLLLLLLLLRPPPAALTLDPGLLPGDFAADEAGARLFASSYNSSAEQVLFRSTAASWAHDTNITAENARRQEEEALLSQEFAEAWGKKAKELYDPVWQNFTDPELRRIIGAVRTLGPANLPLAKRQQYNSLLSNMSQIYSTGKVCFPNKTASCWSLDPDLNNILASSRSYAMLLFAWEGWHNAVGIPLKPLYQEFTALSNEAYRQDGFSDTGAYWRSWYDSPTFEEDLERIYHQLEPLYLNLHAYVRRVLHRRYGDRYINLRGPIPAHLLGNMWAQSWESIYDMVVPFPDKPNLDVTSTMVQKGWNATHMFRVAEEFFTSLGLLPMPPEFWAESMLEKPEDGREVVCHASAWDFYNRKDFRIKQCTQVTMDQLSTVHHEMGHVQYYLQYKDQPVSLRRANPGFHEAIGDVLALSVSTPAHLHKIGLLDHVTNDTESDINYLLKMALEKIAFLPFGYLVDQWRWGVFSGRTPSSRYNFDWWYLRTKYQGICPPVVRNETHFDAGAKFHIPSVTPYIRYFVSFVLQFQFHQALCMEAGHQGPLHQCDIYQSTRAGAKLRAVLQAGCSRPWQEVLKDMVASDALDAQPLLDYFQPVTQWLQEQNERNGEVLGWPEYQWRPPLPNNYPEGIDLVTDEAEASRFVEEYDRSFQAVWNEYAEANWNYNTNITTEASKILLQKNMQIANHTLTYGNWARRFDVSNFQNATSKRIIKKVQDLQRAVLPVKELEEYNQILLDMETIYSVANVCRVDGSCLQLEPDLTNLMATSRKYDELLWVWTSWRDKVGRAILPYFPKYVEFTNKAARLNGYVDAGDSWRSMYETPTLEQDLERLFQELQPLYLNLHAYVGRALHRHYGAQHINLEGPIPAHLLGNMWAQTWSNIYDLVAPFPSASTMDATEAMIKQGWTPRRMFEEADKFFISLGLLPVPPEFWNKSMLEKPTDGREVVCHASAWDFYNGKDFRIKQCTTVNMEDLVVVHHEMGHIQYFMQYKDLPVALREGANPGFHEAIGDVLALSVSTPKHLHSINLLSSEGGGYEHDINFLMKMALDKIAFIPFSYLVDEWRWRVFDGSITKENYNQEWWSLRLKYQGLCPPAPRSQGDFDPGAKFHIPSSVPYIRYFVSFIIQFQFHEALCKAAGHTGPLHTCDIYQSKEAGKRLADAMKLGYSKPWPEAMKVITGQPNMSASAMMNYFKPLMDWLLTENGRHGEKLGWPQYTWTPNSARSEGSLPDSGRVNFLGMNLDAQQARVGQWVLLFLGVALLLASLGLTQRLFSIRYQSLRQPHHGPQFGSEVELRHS
Briefly: In vitro inhibition of Angiotensin I converting enzyme with relative to captopril(=1). In short, it runs like this:
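Crude ACE from rabbit lung acetone powder extracted in 50 mM potassium phosphate pH 8.3, spun 40000g. Final assay: 100 mM phosphate pH 8.3, 300 mM NaCl, 5 mM hippuryl-His-Leu; enzyme added last, 30 min at 37 °C, stopped with HCl. Hippuric acid extracted into EtOAc, dried, redissolved in water, read by absorbance.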

Take `O=C(O)[C@@H]1CCCN1C(=O)CCS`: 200 nM corresponded to half-maximal inhibition (IC50).

As a reminder, the IC50 is the point on the concentration scale where inhibition reaches its midpoint. A higher IC50 goes with weaker potency.

For the origin of these results see BindingDB's records for doi:10.1021/jm00399a033 (Schering-Plough, 1988).
